Calls of active or inactive are those of the source. No cut-off for these calls is given here.
Tests used:
Escherichia coli [1] = assay: Antibacterial activity against Escherichia coli JW0451 containing lesion in acrB locus assessed as growth inhibition at 12.5 ug/mL after 16 to 20 hrs by broth dilution method; assay type: functional, organism-based
In short: (§1)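 E. coli BW25113 (wild type) and JW0451 (ΔacrB) tested by broth dilution in cation-adjusted Mueller Hinton II, ~1×10^3 cfu, 16–20 h. Growth shown with resazurin. Checkerboard combination with the efflux inhibitor PAβN in the wild type.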

Pseudomonas aeruginosa = assay: Antibacterial activity against Pseudomonas aeruginosa ATCC 9028 assessed as growth inhibition at 0.8 to 100 ug/mL after 16 to 20 hrs by resazurin dye-based assay; assay type: functional, organism-based
In short: (§2)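 Broth microdilution. Test article from 1 μL DMSO in 50 μL cation-adjusted Mueller Hinton II (bacteria) or RPMI 1640 (fungi), plus ~1×10^3 cfu inoculum in the same medium. Incubated 16–20 h at 30–37 °C (48 h for fungi). MIC scored visually as the first well without growth; resazurin added for imaging.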

Escherichia coli [2] = assay: Antibacterial activity against Escherichia coli BW25113 assessed as growth inhibition at 0.8 to 100 ug/mL after 16 to 20 hrs by resazurin dye-based assay; assay type: functional; in short: as §2
Escherichia coli [3] = assay: Antibacterial activity against Escherichia coli K-12 assessed as growth inhibition at 0.8 to 100 ug/mL after 16 to 20 hrs by resazurin dye-based assay; assay type: functional, organism-based; in short: as §2
Staphylococcus aureus [4] = assay: Antibacterial activity against community-acquired methicillin-resistant Staphylococcus aureus USA500 assessed as growth inhibition at 0.8 to 100 ug/mL after 16 to 20 hrs by resazurin dye-based assay; assay type: functional, organism-based
In short: (§3)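 Broth microdilution. Inoculum from overnight liquid cultures or 2-day colonies, ~1 × 10^3 cfu per well. Compound in DMSO added to cation-adjusted Mueller Hinton II broth (bacteria) or RPMI 1640 (fungi). Incubated at 30–37 °C for 16–20 h, or 48 h for fungi.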

Staphylococcus aureus [5] = assay: Antibacterial activity against community-acquired methicillin-resistant Staphylococcus aureus BAA-1717 assessed as growth inhibition at 0.8 to 100 ug/mL after 16 to 20 hrs by resazurin dye-based assay; assay type: functional, organism-based; in short: as §3
Bacillus subtilis [6] = assay: Antibacterial activity against Bacillus subtilis OKB105 assessed as growth inhibition at 1.7 ug/mL after 16 to 20 hrs by resazurin dye-based assay; assay type: functional, organism-based
HepG2 = assay: Cytotoxicity against human HepG2 cells assessed as cellular ATP content after 48 hrs by CellTiter-Glo assay; assay type: cell-based; details: HepG2, 48 h
In short: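 HepG2 cells exposed to compound; viability read as cellular ATP by luciferase-coupled CellTiter-Glo.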

[7] = Inhibition of Bacillus subtilis Sfp-PPTase using rhodamine-CoA/BHQ-2-YbbR as substrate preincubated for 15 mins followed by substrate addition by HTS assay
[8] = Chemical stability of the compound in PBS buffer at room temperature measured over 48 hrs by LC/MS analysis; assay type: physicochemical
In short: (§4)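 Compound held in aqueous media over pH 2–9 and in PBS and HEPES buffers, then monitored for degradation.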

Staphylococcus aureus [9] = assay: Antibacterial activity against Staphylococcus aureus BK2395 in Swiss Webster mouse septicemia model assessed as increase in survival at 30 mg/kg, ip administered 4 to 48 hrs measured 3 times daily for 14 days relative to vehicle-treated control; assay type: functional, organism-based; parameters: dose 30 mg/kg
In short: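 MRSA USA500 strain BK2395 used in a mouse sepsis model. Treated animals compared with vehicle, with vancomycin as a reference treatment; survival monitored.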

Staphylococcus aureus [10] = assay: Antibacterial activity against Staphylococcus aureus isolated from kidney of 30 mg/kg, ip compound-treated Swiss Webster mouse septicemia model assessed as growth inhibition; assay type: functional, organism-based; parameters: dose 30 mg/kg
In short: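 Bacteria harvested from the kidneys of septic mice treated with vehicle or compound, five isolates taken per crude sample. MICs measured in parallel with the parental USA500 strain.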

Mus musculus = assay: Toxicity in CD-1 mouse at 30 mg/kg, ip measured over 24 hrs; assay type: organism-based; parameters: dose 30 mg/kg, route intraperitoneal; details: in vivo
In short: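 Male CD1 mice, 6–8 weeks old, given 30 mg/kg ip in 5% DMSO/10% Solutol/water. Clinical observations recorded over 24 h.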

[11] = Clearance in CD-1 mouse at 3 mg/kg, iv; assay type: ADME, organism-based; parameters: dose 3 mg/kg, route intravenous; details: in vivo
In short: (§5)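 Male CD1 mice, 6–8 weeks old. Dosed iv at 3 mg/kg or ip at 30 mg/kg as a solution in 5% DMSO/10% Solutol in water. Plasma sampled in triplicate at eight time points over 24 h.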

[12] = AUC (infinity) in CD-1 mouse at 30 mg/kg, ip; assay type: ADME, organism-based; parameters: time infinity, dose 30 mg/kg, route intraperitoneal; details: plasma; in short: as §5
[13] = AUC (infinity) in CD-1 mouse at 3 mg/kg, iv; assay type: ADME, organism-based; parameters: time infinity, dose 3 mg/kg, route intravenous; details: plasma; in short: as §5
[14] = Half life in CD-1 mouse at 30 mg/kg, ip; assay type: ADME, organism-based; parameters: dose 30 mg/kg, route intraperitoneal; details: in vivo; in short: as §5
[15] = Half life in CD-1 mouse at 3 mg/kg, iv; assay type: ADME, organism-based; parameters: dose 3 mg/kg, route intravenous; details: in vivo; in short: as §5
[16] = Chemical stability of the compound in HEPES buffer at room temperature measured over 48 hrs by LC/MS analysis; assay type: physicochemical; in short: as §4
[17] = Metabolic stability in mouse plasma at 2 hrs; assay type: ADME, cell-free; details: read-out: Stability
In short: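 Compound incubated in mouse plasma; stability measured at 2 h (Pharmaron).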

[18] = Permeability of the compound by PAMPA; assay type: physicochemical
[19] = Chemical stability of the compound in aqueous media at pH 2 to 9 at room temperature measured over 5 hrs by LC/MS analysis; assay type: physicochemical; details: buffer, pH 2, 5 h; in short: as §4
Liver microsome [20] = assay: Half life in rat liver microsomes in presence of NADPH; assay type: ADME
In short: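 Liver microsomes from mouse or rat incubated with compound in the presence of NADPH. Mouse assay done at Pharmaron.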

Bacillus subtilis [21] = assay: Antibacterial activity against Bacillus subtilis OKB105 assessed as effect on cellular density at 0.53 to 1.1 ug/mL after 28 hrs; assay type: functional, organism-based
In short: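 B. subtilis OKB105 cultured with compound at 0.53 or 1.1 µg/mL against a vehicle control. Culture density and surfactin titer sampled periodically over 28 h.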

Escherichia coli [22] = assay: Antibacterial activity against wild type Escherichia coli BW25113 assessed as growth inhibition at 1.8 to 250 ug/mL after 16 to 20 hrs by broth dilution method; assay type: functional; in short: as §1
Liver microsome [23] = assay: Metabolic stability in mouse liver microsomes measured over 1 hr in absence of NADPH

Structure (SMILES): COc1ccnc(NC(=S)N2CCN(c3ncc(C(F)(F)F)cc3Cl)CC2)c1
- growth inhibition (GI) (Escherichia coli [1]): Active
- growth inhibition (GI) (Pseudomonas aeruginosa): inactive
- growth inhibition (GI) (Escherichia coli [2]): inactive
- growth inhibition (GI) (Escherichia coli [3]): inactive
- growth inhibition (GI) (Staphylococcus aureus [4]): Active
- growth inhibition (GI) (Staphylococcus aureus [5]): Active
- growth inhibition (GI) (Bacillus subtilis [6]): Active
- IC50 (HepG2): ≥ 114000 nM
- IC50 [7]: 290 nM
- Stability [8]: Stable
- Activity (Staphylococcus aureus [9]): inactive
- growth inhibition (GI) (Staphylococcus aureus [10]): Active
- Activity (Mus musculus): Non-toxic
- clearance [11]: 7.2 mL/min/kg
- AUC(0-inf) [12]: 68900 ng·h/mL
- AUC(0-inf) [13]: 6980 ng·h/mL
- half-life [14]: 2 h
- half-life [15]: 2.4 h
- Stability [16]: Stable
- remaining at 2 h [17]: 100%
- permeability [18]: 1120 ×10⁻⁶ cm/s
- Stability [19]: Stable
- t1/2 (Liver microsome [20]): > 0.5 h
- Activity (Bacillus subtilis [21]): inactive
- growth inhibition (GI) (Escherichia coli [22]): inactive
- Stability (Liver microsome [23]): Stable

From ChEMBL document CHEMBL3124880, “4-(3-Chloro-5-(trifluoromethyl)pyridin-2-yl)-N-(4-methoxypyridin-2-yl)piperazine-1-carbothioamide (ML267), a potent inhibitor of bacterial phosphopantetheinyl transferase that attenuates secondary metabolism and thwarts bacterial growth” (J Med Chem, 2014)
